Tests used:
Caco-2 = assay: Ratio of permeability from apical to basolateral side over basolateral to apical side of human Caco-2 cell membrane; format: ADME, cell-based
[1] = Permeability from apical to basolateral side of human Caco-2 cell membrane; format: ADME, cell-based
Mus musculus [2] = assay: Gastrointestinal toxicity in mouse assessed as tail bleeding time at 200 mg/kg, po after 60 mins; format: organism-based; parameters: dose 200 mg/kg, route oral; details: in vivo, 1 h
Summary of the method: (§1)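 Male mice (18–22 g) are dosed orally and compared with an NS group. At 30, 45, 60 and 90 min after dosing, each mouse is restrained in a tube holder and a 2-mm cut is made on the tail. Blood is wiped away every 30 s until flow stops, and the time to cessation is recorded.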

Mus musculus [3] = assay: Antiinflammatory activity in Kunming mouse assessed as inhibition of xylene-induced ear edema at 5 mg/kg, po after […]rs; format: functional
Summary of the method: (§2)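 Male Kunming mice receive the agent orally as a suspension in 0.5% CMC; the vehicle group gets CMC alone. After 30 min, 0.03 ml xylene is applied to both surfaces of the right ear, and the left ear serves as control. At 2 h, mice are killed and 7-mm ear punches are weighed. Edema is taken as right minus left punch weight, and inhibition is calculated versus vehicle. n = 11; ANOVA.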

Mus musculus [4] = assay: Gastrointestinal toxicity in mouse assessed as tail bleeding time at 200 mg/kg, po after 30 mins; format: organism-based; parameters: dose 200 mg/kg, route oral; details: in vivo, 0.5 h; summary of the method: as §1
[5] = Inhibition of bovine brain PKC; parameters: species or system Bos taurus
Mus musculus [6] = assay: Antiinflammatory activity in Kunming mouse assessed as inhibition of xylene-induced ear edema at 20 mg/kg, po after […]rs; format: functional; summary of the method: as §2
Mus musculus [7] = assay: Gastrointestinal toxicity in mouse assessed as tail bleeding time at 200 mg/kg, po after 45 mins; format: organism-based; parameters: dose 200 mg/kg, route oral; details: in vivo, 0.75 h; summary of the method: as §1
Mus musculus [8] = assay: Gastrointestinal toxicity in mouse assessed as tail bleeding time at 200 mg/kg, po after 90 mins; format: organism-based; parameters: dose 200 mg/kg, route oral; details: in vivo, 1.5 h; summary of the method: as §1
Mus musculus [9] = assay: Antiinflammatory activity in Kunming mouse assessed as inhibition of xylene-induced ear edema at 10 mg/kg, po after […]rs; format: functional; summary of the method: as §2
[10] = Permeability from basolateral to apical side of human Caco-2 cell membrane; format: ADME, cell-based
Mus musculus [11] = assay: Antiinflammatory activity in Kunming mouse assessed as inhibition of xylene-induced ear edema at 30 mg/kg, po after […]rs; format: functional; summary of the method: as §2

`C[C@@H]1O[C@@H](c2ccc([N+](=O)[O-])cc2)OC[C@H]1N` gave a Ratio (Caco-2) of 1.87, a Papp A→B [1] of 13 ×10⁻⁶ cm/s and a Time (Mus musculus [2]) of 117.2 s. The inhibition in vivo at 5 mg/kg (Mus musculus [3]) was 42.3%, the Time (Mus musculus [4]) was 118.4 s and the IC50 [5] was 890 µM. The inhibition in vivo at 20 mg/kg (Mus musculus [6]) was 78.5%, the Time (Mus musculus [7]) was 119.2 s and the Time (Mus musculus [8]) was 118.9 s. It also gave an inhibition in vivo at 10 mg/kg (Mus musculus [9]) of 58% and a Papp B→A [10] of 6.96 ×10⁻⁶ cm/s.
For `CC(=O)Oc1ccccc1C(=O)O` [ASPIRIN], the inhibition in vivo at 30 mg/kg (Mus musculus [11]) was 40.7% and the inhibition in vivo at 20 mg/kg (Mus musculus [6]) was 40.7%.
